Test results from publication PMC10883374 (Science Advances, 2022).
Numbering of substitutions follows the chain as printed.

Columns and labels:
[1] = target: dSAMTOR (WT, full-length) (Drosophila melanogaster, UniProt Q9W138); experiment: ITC ligand binding, WT dSAMTOR
How it was run: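 Full-length dSAMTOR was expressed as His6-SUMO fusion in E. coli BL21 (DE3), Ni-NTA purified, tag-cleaved, then gel-filtered into 10 mM Hepes pH 7.5, 150 mM NaCl, 1 mM DTT. ITC ran at 25°C: 20 × 2 µl injections of 1 mM SAM or SAH into 0.2 mM protein, discarding an initial 0.8 µl injection, with a buffer background titration. Single-site nonlinear least-squares fit gave ΔH, n and Kd.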

[2] = target: N-terminal truncated dSAMTOR (Δ1-64) (Drosophila melanogaster, UniProt Q9W138); experiment: ITC ligand binding, Δ1-64 dSAMTOR
How it was run: (§1)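 Tag-free dSAMTOR, expressed as His6-SUMO fusion in E. coli BL21(DE3), purified by Ni-NTA and gel filtration into 10 mM Hepes pH 7.5, 150 mM NaCl, 1 mM DTT. At 25°C, 1 mM SAM or SAH was titrated into 0.2 mM protein over 20 injections, with a background titration into buffer. Single-site fit gave Kd, ΔH and n; ΔG and ΔS were calculated. Runs: three for measurable binding, two for undetectable binding.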

V66W/E67P mutant dSAMTOR = V66W/E67P mutant dSAMTOR (Drosophila melanogaster, UniProt Q9W138, E67P/V66W); experiment: ITC ligand binding, V66W/E67P dSAMTOR
How it was run: as §1

F135A mutant dSAMTOR = F135A mutant dSAMTOR (Drosophila melanogaster, UniProt Q9W138, F135A); experiment: ITC ligand binding, F135A dSAMTOR
How it was run: as §1

[3] = target: T1, R95A hSAMTOR interaction with GATOR1-KICSTOR (Homo sapiens, UniProt Q1RMZ1, R95A); experiment: Co-IP of Flag-hSAMTOR-R95A with HA-Nprl3 and Myc-Kaptin with or without SAM; type: biochemical; details: HEK 293T cell lysates, 0.5 mM SAM
T1 sequence (Q1RMZ1 1-405 R95A): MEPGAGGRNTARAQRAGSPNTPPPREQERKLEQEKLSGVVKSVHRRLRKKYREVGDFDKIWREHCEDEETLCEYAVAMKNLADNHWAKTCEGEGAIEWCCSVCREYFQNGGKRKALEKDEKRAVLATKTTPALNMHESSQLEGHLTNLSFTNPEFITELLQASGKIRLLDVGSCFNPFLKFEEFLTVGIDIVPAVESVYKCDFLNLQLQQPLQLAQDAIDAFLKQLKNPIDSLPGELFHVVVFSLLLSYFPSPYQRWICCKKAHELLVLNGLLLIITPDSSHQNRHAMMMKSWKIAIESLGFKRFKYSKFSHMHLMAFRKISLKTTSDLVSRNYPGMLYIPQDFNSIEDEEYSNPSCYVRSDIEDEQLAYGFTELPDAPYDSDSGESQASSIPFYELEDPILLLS

[4] = target: T2, D202A hSAMTOR interaction with GATOR1-KICSTOR (Homo sapiens, UniProt Q1RMZ1, D202A); experiment: Co-IP of Flag-hSAMTOR-D202A with HA-Nprl3 and Myc-Kaptin with or without SAM; type: biochemical; details: HEK 293T cell lysates, 0.5 mM SAM
T2 sequence (Q1RMZ1 1-405 D202A): T1 sequence (Q1RMZ1 1-405 R95A) with A95R, D202A

hSAMTOR = details: read-out: dissociation constant (Kd); cited from earlier work

Sequence of F135A mutant dSAMTOR (Q9W138 whole entry F135A): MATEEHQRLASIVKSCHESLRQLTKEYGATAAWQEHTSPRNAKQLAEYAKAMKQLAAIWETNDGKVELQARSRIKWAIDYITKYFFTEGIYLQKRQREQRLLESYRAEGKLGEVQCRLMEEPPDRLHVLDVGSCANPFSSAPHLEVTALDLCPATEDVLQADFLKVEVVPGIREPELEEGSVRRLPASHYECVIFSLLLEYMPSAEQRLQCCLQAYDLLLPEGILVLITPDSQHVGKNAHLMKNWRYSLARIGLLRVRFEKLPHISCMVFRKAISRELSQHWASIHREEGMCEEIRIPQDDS
Sequence of dSAMTOR (WT, full-length) (Q9W138 whole entry, the tested form may be a part): as the sequence (Q9W138 whole entry F135A) above, with A135F counted along it
Sequence of N-terminal truncated dSAMTOR (Δ1-64) (Q9W138 65-302, stated change not applied): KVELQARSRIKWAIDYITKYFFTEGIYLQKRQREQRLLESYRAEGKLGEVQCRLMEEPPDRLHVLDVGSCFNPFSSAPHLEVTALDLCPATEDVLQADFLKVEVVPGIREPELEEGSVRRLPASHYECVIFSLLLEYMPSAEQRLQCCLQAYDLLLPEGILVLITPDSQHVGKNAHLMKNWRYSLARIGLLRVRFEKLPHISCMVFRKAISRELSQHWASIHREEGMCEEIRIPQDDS
Sequence of V66W/E67P mutant dSAMTOR (Q9W138 whole entry V66W/E67P): as the sequence (Q9W138 whole entry F135A) above, with V66W, E67P, A135F counted along it

C[S+](CC[C@H](N)C(=O)[O-])C[C@H]1O[C@@H](n2cnc3c(N)ncnc32)[C@H](O)[C@@H]1O (stereo partly drawn) [SAM, S-adenosylmethionine]
Kd [1]: 10.7 ± 0.88 µM
TΔS ([1]; ITC, 25°C, WT dSAMTOR): 4.66 kcal/mol
n value ([1]; ITC, 25°C, WT dSAMTOR): 0.75 ± 0.08
ΔH ([1]; ITC, 25°C, WT dSAMTOR): -2.12 ± 0.05 kcal/mol
Kd [2]: 6.78 ± 0.75 µM
TΔS ([2]; ITC, 25°C, Δ1-64 dSAMTOR): 5.89 kcal/mol
n value ([2]; ITC, 25°C, Δ1-64 dSAMTOR): 0.91 ± 0.01
ΔH ([2]; ITC, 25°C, Δ1-64 dSAMTOR): -1.16 ± 0.01 kcal/mol
Kd (V66W/E67P mutant dSAMTOR): 9.47 ± 0.81 µM
n value (V66W/E67P mutant dSAMTOR; ITC, 25°C, V66W/E67P dSAMTOR): 0.88 ± 0.02
ΔH (V66W/E67P mutant dSAMTOR; ITC, 25°C, V66W/E67P dSAMTOR): -3.01 ± 0.08 kcal/mol
Kd (F135A mutant dSAMTOR): 6.46 ± 0.4 µM
increase of binding affinity compared to the WT dSAMTOR (F135A mutant dSAMTOR; F135A vs WT dSAMTOR, ITC): < 2 fold
n value (F135A mutant dSAMTOR; ITC, 25°C, F135A dSAMTOR): 0.79 ± 0.01
ΔH (F135A mutant dSAMTOR; ITC, 25°C, F135A dSAMTOR): -5.24 ± 0.11 kcal/mol
effect of SAM on interaction of hSAMTOR with GATOR1-KICSTOR (co-IP) [3]: comparable interactions with GATOR1 and KICSTOR in both the absence and presence of SAM
effect of SAM on interaction of hSAMTOR with GATOR1-KICSTOR (co-IP) [4]: comparable interactions with GATOR1 and KICSTOR in both the absence and presence of SAM
Kd (hSAMTOR): 7 µM
